Reference: ChEMBL document CHEMBL3739318, “Orally Bioavailable Metal Chelators and Radical Scavengers: Multifunctional Antioxidants for the Coadjutant Treatment of Neurodegenerative Diseases” (J Med Chem, 2015)
The source made the active and inactive calls. No cut-off for these calls is given here.

Key:
[1] = test system: ARPE-19; assay: Neuroprotective activity against Fenton reagent-induced ROS generation in human ARPE19 cells assessed as increase in GSH level at 1 mM after 2 hrs by DTNB method; type: functional, cell-based
Method in brief: (§1)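 Cells grown in 60 or 150 mm dishes and exposed 2 h to Fenton reagent (1 mM H2O2 + 1 mM Fe2+) with or without 1 mM compound in 0.16% DMSO. Intracellular glutathione then measured. Mean ± SEM, n = 6. ANOVA.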

[2] = Metal chelating activity assessed as stoichiometric ratio of compound to Fe2+ ion at 0.1 to 0.5 mM of compound and metal ion mixture after 45 mins by spectrophotometric analysis; type: physicochemical; conditions: 0.75 h, 500 µM
Method in brief: (§2)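 Job continuous-variation method at 23 °C. Compound dissolved in acetonitrile, then diluted to 0.1 mM stock in 1 mM acetate pH 6.5. Compound + ion at constant total 0.1–0.5 mM with varied mole fraction. After 45 min equilibration, UV absorbance scanned 210–310 nm. Stoichiometry taken from the intersection of lines. Mean ± SD, n = 3.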

[3] = Metal chelating activity assessed as stoichiometric ratio of compound to Fe3+ ion at 0.1 to 0.5 mM of compound and metal ion mixture after 45 mins by spectrophotometric analysis; type: physicochemical; conditions: 0.75 h, 500 µM; method in brief: as §2
[4] = test system: SH-SY5Y; assay: Cytotoxicity against human SH-SY5Y cells assessed as reduction in cell viability at 1 mM after 2 hrs by MTS assay; type: cell-based; conditions: 1000 µM
Method in brief: (§3)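 ARPE-19 grown in DMEM + 4% FBS and SH-SY5Y in EMEM/F12 + 10% FBS, at 37 °C, 5% CO2. Plated at 1 × 10^4 cells/well. Exposed 2 h to 1 mM compound (0.16% DMSO) without oxidant. Viability by MTS. Mean ± SEM, n = 4, ANOVA versus blank control.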

[5] = Metal chelating activity assessed as stoichiometric ratio of compound to Cu+ ion at 0.1 to 0.5 mM of compound and metal ion mixture after 45 mins by spectrophotometric analysis; type: physicochemical; conditions: 0.75 h, 500 µM; method in brief: as §2
[6] = Metal chelating activity assessed as stoichiometric ratio of compound to Cu2+ ion at 0.1 to 0.5 mM of compound and metal ion mixture after 45 mins by spectrophotometric analysis; type: physicochemical; conditions: 0.75 h, 500 µM; method in brief: as §2
[7] = Metal chelating activity assessed as stoichiometric ratio of compound to Zn2+ ion at 0.1 to 0.5 mM of compound and metal ion mixture after 45 mins by spectrophotometric analysis; type: physicochemical; conditions: 0.75 h, 500 µM; method in brief: as §2
[8] = Metal chelating activity assessed as stoichiometric ratio of compound to Mn2+ ion at 0.1 to 0.5 mM of compound and metal ion mixture after 45 mins by spectrophotometric analysis; type: physicochemical; conditions: 0.75 h, 500 µM; method in brief: as §2
[9] = Metal chelating activity assessed as stoichiometric ratio of compound to Mg2+ ion at 0.1 to 0.5 mM of compound and metal ion mixture after 45 mins by spectrophotometric analysis; type: physicochemical; conditions: 0.75 h, 500 µM; method in brief: as §2
[10] = Metal chelating activity assessed as stoichiometric ratio of compound to Ca2+ ion at 0.1 to 0.5 mM of compound and metal ion mixture after 45 mins by spectrophotometric analysis; type: physicochemical; conditions: 0.75 h, 500 µM; method in brief: as §2
[11] = Cytotoxicity against human ARPE19 cells assessed as reduction in cell viability at 1 mM after 2 hrs by MTS assay; type: cell-based; conditions: arpe-19, 2 h, 1000 µM; method in brief: as §3
[12] = test system: SH-SY5Y; assay: Neuroprotective activity against Fenton reagent-induced ROS generation-stimulated cytotoxicity in human SH-SY5Y cells assessed as cell viability at 1 mM after 2 hrs by MTS assay; type: functional, cell-based
Method in brief: (§4)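 Cells in 96-well format exposed 2 h to Fenton reagent (1 mM H2O2 + 1 mM Fe2+) with or without 1 mM compound in 0.16% DMSO. Viability by MTS assay, normalized to untreated cells without Fenton reagent (100%). Mean ± SEM, n = 4. ANOVA.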

[13] = test system: ARPE-19; assay: Neuroprotective activity against Fenton reagent-induced ROS generation-stimulated cytotoxicity in human ARPE19 cells assessed as cell viability at 1 mM after 2 hrs by MTS assay; type: functional, cell-based; method in brief: as §4
[14] = test system: SH-SY5Y; assay: Neuroprotective activity against Fenton reagent-induced ROS generation in human SH-SY5Y cells assessed as increase in GSH level at 1 mM after 2 hrs by DTNB method; type: functional, cell-based; method in brief: as §1
[15] = test system: SH-SY5Y; assay: Antioxidant activity in human SH-SY5Y cells assessed as reduction of xanthine oxidase-mediated superoxide generation preincubated for 1 hr followed by xanthine oxidase challenge for 1 hr by MitoSOX staining-based fluorescence analysis; type: functional, cell-based
Method in brief: (§5)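 Cells washed with PBS, then preincubated 1 h at 37 °C in serum-free medium with 1, 10, 100 or 1000 μM compound, or SOD 25 μg/mL as reference. Xanthine oxidase added (25 mU/mL; ~100 μM superoxide) for 1 h more. After a PBS wash, cells stained with MitoSOX Red (5 μM) for 2 h. Fluorescence read at Ex/Em 510/580 nm.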

[16] = test system: ARPE-19; assay: Antioxidant activity in human ARPE19 cells assessed as reduction of xanthine oxidase-mediated superoxide generation preincubated for 1 hr followed by xanthine oxidase challenge for 1 hr by MitoSOX staining-based fluorescence analysis; type: functional, cell-based; method in brief: as §5
[17] = test system: SH-SY5Y; assay: Neuroprotective activity against Fenton reagent-induced hydroxy radical-stimulated cytotoxicity in human SH-SY5Y cells assessed as cell survival at 1 to 1000 uM preincubated for 1 hr followed by Fenton reagent challenge for 2 hrs by fluorescence-based LIVE/DEAD viability/cytotoxicity assay; type: functional
Method in brief: (§6)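 After a PBS wash, cells preincubated 1 h at 37 °C in serum-free medium with 1–1000 μM compound. Fenton reagent (Fe2+/H2O2, 100 μM final) then added for 2 h. Stained 15 min at 37 °C with calcein AM 8 μM and EthD-1 16 μM. Fluorescence read at 494/517 and 528/617 nm. % live cells calculated from blank-corrected single-dye controls; dead-cell control 70% ethanol. Mean ± SEM, n = 6.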

[18] = test system: ARPE-19; assay: Neuroprotective activity against Fenton reagent-induced hydroxy radical-stimulated cytotoxicity in human ARPE19 cells assessed as cell survival at 1 to 1000 uM preincubated for 1 hr followed by Fenton reagent challenge for 2 hrs by fluorescence-based LIVE/DEAD viability/cytotoxicity assay; type: functional; method in brief: as §6
[19] = Drug uptake in neural retina of C57BL/6 mouse assessed per mg of protein at 80 mg/kg, po administered everyday for 14 days by HPLC-MS analysis; type: ADME, organism-based; conditions: in vivo, 336 h
Method in brief: (§7)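 C57BL/6 mice fed chow containing 0.05% compound (~80 mg/kg/day average) for 14 days. Perfused with PBS; brain, lens and neural retina homogenized in ice-cold 10 mM acetate pH 4 with internal standard. Extracted with TCA precipitation and chloroform. Analyzed by reverse-phase C18 HPLC.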

[20] = Drug uptake in lens of C57BL/6 mouse assessed per mg of protein at 80 mg/kg, po administered everyday for 14 days by HPLC-MS analysis; type: ADME, organism-based, Lens of camera-type eye; conditions: in vivo, 336 h; method in brief: as §7
[21] = test system: Brain; assay: Drug uptake in brain of C57BL/6 mouse assessed per mg of protein at 80 mg/kg, po administered everyday for 14 days by HPLC-MS analysis; type: ADME, organism-based; conditions: in vivo, 336 h; method in brief: as §7

SMILES	Activity [1]	Activity [12]	Activity [13]	Activity [14]	Activity [15]	Activity [16]	Activity [17]	Activity [18]	Drug uptake [19]	Drug uptake [20]	Drug uptake [21]	also measured
COc1nc(N2C(=O)CCC2=O)nc(OC)c1O	Active	Active	Active	Active	Dose-dependent effect	Dose-dependent effect	Dose-dependent effect	Dose-dependent effect	Active	Active		Ratio [2]: 2.03; Ratio [3]: 2.12; Activity [4]: Non-toxic; Ratio [5]: 2.03; Ratio [6]: 2.13; Ratio [7]: 2.01; Ratio [8]: 2.22; Ratio [9]: 0; Ratio [10]: 0; Activity [11]: Non-toxic
CN(C)S(=O)(=O)N1CC(=O)N(c2ncc(O)cn2)C(=O)C1	Active	Active	Active	Active	Dose-dependent effect	Dose-dependent effect	Dose-dependent effect	Dose-dependent effect	Active	Active	3 ng/mg	
COc1nc(N2C(=O)CN(S(=O)(=O)N(C)C)CC2=O)nc(OC)c1O									Active	Active	4 ng/mg	
